Experimental data gathered from unrelated publications.
Each line is one published result; the experiments were not run side by side.
RET M918T: Proto-oncogene tyrosine-protein kinase receptor Ret (RET, Homo sapiens, UniProt P07949, M918T)
RET: Proto-oncogene tyrosine-protein kinase receptor Ret (RET, Homo sapiens, UniProt P07949)
RET V804L: Proto-oncogene tyrosine-protein kinase receptor Ret (RET, Homo sapiens, UniProt P07949, V804L)
RET V804M: Proto-oncogene tyrosine-protein kinase receptor Ret (RET, Homo sapiens, UniProt P07949, V804M)

target	read-out	method	concentration	remaining binding	Structure (SMILES)
RET M918T	binding	competition with immobilised ligand	1 µM	97%	C=CC(=O)N1CCC(C(=O)NCC(=O)N2CCN(c3nc(-c4cnc(N)nc4C(F)F)nc(N4CCOCC4)n3)CC2)CC1
RET	binding	–	1 µM	86%	CN(CCCC(F)(F)F)c1nccc(-c2cnn3ncccc23)n1
RET M918T	cell-free assay	competition with immobilised ligand	1 µM	92%	O=C(N1CCS(=O)(=O)CC1)N1C[C@H](c2ccc(OC(F)(F)F)cc2)C[C@H](c2nc(C3CC3)no2)C1
RET V804L	binding	competition with immobilised ligand	10 µM	10%	c1cncc(-c2cccc(Nc3nccc(NC4CCCCC4)n3)c2)c1
RET	cell-free assay	competition with immobilised ligand	1 µM	91%	CS(=O)(=O)NCC[C@H](NC(=O)c1cncc2c1cnn2-c1ccc(F)cc1)c1ccnc(S(C)(=O)=O)c1
RET V804L	binding	–	10 µM	40%	CN1CCN(c2ccc(Nc3nccc(-c4ccccc4)n3)cc2C(F)(F)F)CC1
RET V804L	binding	–	1 µM	100%	COc1ccnn2ncc(-c3ccnc(N(C)C)n3)c12
RET M918T	binding	competition with immobilised ligand	1 µM	96%	O=C(NCC1CCOCC1)c1n[nH]cc1NC(=O)c1c(F)cccc1F
RET M918T	binding	competition with immobilised ligand	1 µM	49%	COc1cnc(Nc2cccc(S(N)(=O)=O)c2)nc1N1CCN(c2ccccc2)CC1
RET V804M	cell-free assay	competition with immobilised ligand	0.1 µM	82%	CC(C)CC(=O)N1CCc2nc(-c3ccc(Br)cc3)nc(N(C)Cc3ccccc3)c2C1
RET V804M	binding	competition with immobilised ligand	1 µM	100%	CNC(=O)[C@@H]1CC[C@@H](n2c(-c3ccc4cnccc4c3)nc3ccc(C(=O)NCc4cccc(C(N)=O)c4)cc32)C1
RET	cell-free assay	competition with immobilised ligand	1 µM	95%	CN(C(=O)c1ccccc1)c1cc(N(C)c2ccc3c(c2)CCc2ccc(C(=O)NCCN4CCOCC4)cc2C3=O)ccc1F
RET V804M	cell-free assay	competition with immobilised ligand	5 µM	98%	COc1ncc2cc3ccccc3nc2c1C#N
RET	binding	competition with immobilised ligand	1 µM	90%	COc1cnc(Nc2cccc(S(N)(=O)=O)c2)nc1N1CCN(c2ccccc2)C(=O)C1
RET	binding	competition with immobilised ligand	1 µM	12%	Cc1cnc(Nc2ccc(C(=O)N3CCC(N4CCCC4)CC3)cc2)nc1-c1cc2ccccc2s1
RET	binding	competition with immobilised ligand	1 µM	100%	O=C(Nc1c[nH]nc1C(=O)NC1CCNCC1)c1cc(F)cc(F)c1
RET V804L	binding	competition with immobilised ligand	0.1 µM	99%	C[C@@H](c1ccc(-n2cnc3c(N)ncnc32)cc1)N1CCc2nn(C)c(Cc3ccccc3)c2C1=O

target	read-out	method	concentration	remaining binding	Structure (SMILES)
RET V804L	binding	–	1 µM	94%	N[C@@H]1CCN(c2nccc(-c3cnn4ncccc34)n2)C1
RET V804M	binding	competition with immobilised ligand	1 µM	100%	Nc1ncc2c(n1)-c1c([nH]c3ccc(C#CC4CC4)cc13)CCCC2
RET	binding	competition with immobilised ligand	1 µM	55%	O=C(NCCCN1CCOCC1)c1ccc(Nc2nccc(-c3cc4ccccc4s3)n2)cc1
RET V804L	binding	competition with immobilised ligand	1 µM	99%	CCN1CCN(Cc2ccc(C(=O)Nc3ccc(C)c(Oc4ccc5c(c4)CC(=O)N5)c3)cc2C(F)(F)F)CC1
RET	cell-free assay	competition with immobilised ligand	1 µM	100%	c1ccc(N2CCN(Cc3nc4ccccc4[nH]3)CC2)nc1
RET M918T	binding	competition with immobilised ligand	1 µM	83%	O=C(c1ccc(Nc2nccc(-c3cc4ccccc4s3)n2)cc1)N1CCC(N2CCCC2)CC1
RET	binding	–	1 µM	92%	F[C@@H]1CCN(c2nccc(-c3cnn4ncccc34)n2)C1
RET	cell-free assay	competition with immobilised ligand	1 µM	96%	Cc1cc(-n2nc(Cc3cc(F)cc(C(F)(F)F)c3)nc2C)ccc1C(N)=O
RET V804L	binding	competition with immobilised ligand	1 µM	10%	O=C(c1ccc(Nc2ncc(Cl)c(-c3ccc(Cl)s3)n2)cc1)N1CCC(N2CCCC2)CC1
RET	binding	–	1 µM	97%	c1cnn2ncc(-c3ccnc(N4CCC45COC5)n3)c2c1
RET V804M	binding	competition with immobilised ligand	1 µM	100%	O=C(N[C@H]1CCCCC/C=C\C2C[C@@]2(C(=O)O)NC(=O)[C@@H]2C[C@@H](Oc3ccncc3)CN2C1=O)OC1CCCC1 (stereo partly shown)
RET V804M	binding	competition with immobilised ligand	1 µM	15%	O=C(NCCCN1CCOCC1)c1ccc(Nc2ncc(Cl)c(-c3ccc(Cl)s3)n2)cc1
RET	binding	–	1 µM	100%	CC1CCCN1c1nccc(-c2cnn3ncccc23)n1 (stereo not shown)
RET	binding	competition with immobilised ligand	1 µM	25%	O=C(c1ccc(Nc2ncc(Cl)c(-c3cc4ccccc4s3)n2)cc1)N1CCC(N2CCCC2)CC1
RET M918T	binding	–	10 µM	34%	CN1CCN(c2ccc(Nc3nccc(-c4cccc([N+](=O)[O-])c4)n3)cc2C(F)(F)F)CC1
RET V804M	cell-free assay	competition with immobilised ligand	1 µM	100%	O=C(O)c1cc(-c2ccc(C3CCNCC3)cc2)c2ccc(-c3ccc(C(F)(F)F)cc3)cc2c1
RET	binding	–	1 µM	97%	C[C@H]1CCN(c2nccc(-c3cnn4ncccc34)n2)C1
